From ChEMBL document CHEMBL4339197, “Discovery of Imidazo[1,2-a]pyrazines and Pyrazolo[1,5-c]pyrimidines as TARP γ-8 Selective AMPAR Negative Modulators” (ACS Med Chem Lett, 2019) come the findings set out here.

pIC50: −log10 of the molar value. Values after ≈ are worked out from the molar mass of the structure shown. Active and inactive are the calls of the source. The rule behind the calls is not given here. Bounds are passed on as bounds.

Data set [1] concerns the target GRIA1/CACNG8 (Homo sapiens). In words: Negative allosteric modulation of recombinant human GluA1 flop isoform/TARPgamma8 expressed in HEK293 cells assessed as inhibition of glutamate-induced calcium flux at 100 uM by calcium 5/6 dye based FLIPR assay. Particulars: for IC50: read-out: pIC50 (converted). On the technique in general: Calcium assays in cells follow changes in intracellular calcium, usually with a dye or a luminescent sensor.

For a further data set, the target named is Cytochrome P450 2C9 (Homo sapiens, UniProt P11712). In words: Inhibition of CYP2C9 in human liver microsomes using diclofenac as substrate measured after 15 mins in presence of NADPH by LC-MS/MS analysis. Format: ADME. For orientation: Liver microsomes are vesicles of endoplasmic reticulum, rich in cytochrome P450 enzymes.
Cytochrome P450 2C9, sequence (P11712 whole entry): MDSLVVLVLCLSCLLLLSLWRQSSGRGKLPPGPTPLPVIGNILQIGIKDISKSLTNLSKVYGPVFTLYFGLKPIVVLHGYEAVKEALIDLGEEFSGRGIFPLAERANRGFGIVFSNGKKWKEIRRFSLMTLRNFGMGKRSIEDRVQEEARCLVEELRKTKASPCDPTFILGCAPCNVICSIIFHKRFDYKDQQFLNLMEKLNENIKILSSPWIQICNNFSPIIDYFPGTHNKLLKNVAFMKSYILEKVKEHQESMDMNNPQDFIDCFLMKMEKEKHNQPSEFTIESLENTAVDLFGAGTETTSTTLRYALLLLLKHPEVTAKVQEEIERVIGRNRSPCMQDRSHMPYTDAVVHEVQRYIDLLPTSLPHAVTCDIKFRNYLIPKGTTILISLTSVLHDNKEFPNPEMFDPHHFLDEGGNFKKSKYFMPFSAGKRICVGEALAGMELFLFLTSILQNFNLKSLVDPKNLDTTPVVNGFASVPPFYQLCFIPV
A short description of data set [2]: Efflux ratio of apparent permeability across basolateral to apical side over apical to basolateral side in MDCK-MDR1 cells at 5 uM measured after 60 mins by LC-MS/MS analysis. Format: ADME, cell-based, Canis lupus familiaris. Conditions: dog. In outline:
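Bidirectional permeability; efflux reported as the ratio of B-to-A over A-to-B apparent permeability.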

Data set [3] in a line: Extraction ratio in human liver microsomes at 1 uM measured after 60 mins by LC-MS/MS analysis. Particulars: read-out: ERH. Format: ADME, Microsome. The method, boiled down:
(§1)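 Metabolic stability in human and rat liver microsomes at 1 µM compound; reported as extraction ratio.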

The nature of data set [4]: Extraction ratio in rat liver microsomes at 1 uM measured after 60 mins by LC-MS/MS analysis. Format: ADME, Microsome. Particulars: read-out: ERH. The method, boiled down: as §1
A short description of data set [5]: Apparent permeability across apical to basolateral side in MDCK-MDR1 cells at 5 uM measured after 60 mins by LC-MS/MS analysis. Format: ADME, cell-based, Canis lupus familiaris. Conditions: dog.
For data set [6], the system named is Mus musculus. In words: Ex vivo receptor occupancy at TARPgamma8 in mouse assessed as reduction in [3H]JNJ-56022486 receptor labeling at 10 mg/kg, po measured after 1 hr by autoradiography. Format: functional. The method, boiled down: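 Mice given a single 10 mg/kg p.o. dose and sampled over time (n = 3 per time point, ±SEM). GluA/γ-8 receptor occupancy in hippocampus measured by ex vivo autoradiography with [3H]JNJ-56022486 radiotracer. Plasma and brain exposures also measured.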

Data set [7] has as its system Mus musculus. In words: Ex vivo receptor occupancy at TARPgamma8 in po dosed mouse assessed as reduction in [3H]JNJ-56022486 receptor labeling by autoradiography. Format: functional. The method, boiled down:
(§2)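 Occupancy measured by ex vivo autoradiography with [3H]JNJ-56022486. ED50 from a Hill fit of occupancy versus dose. Brain and plasma EC50 from fitting occupancy against exposure.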

For data set [8], the system named is Mus musculus. In words: Anticonvulsant activity in albino CF1 mouse model of 60-Hz corneal stimulation induced kindling model assessed as decrease in seizure score at 5 mg/kg/day measured 1 hr post last dose. Format: functional, organism-based. In outline: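 Mouse corneal kindling model; once-daily oral dosing at 5 mg/kg/day for 5 days, seizure challenge 1 h after dosing. Rotarod test given immediately before challenge. Read-out is the fraction of animals protected (Racine score 3 or lower). N = 12-14 animals per cohort.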

Data set [9] deals with Mus musculus. In words: Anticonvulsant activity in po dosed albino CF1 mouse model of 60-Hz corneal stimulation induced kindling model assessed as decrease of seizure score treated for 1 hr prior to 60-Hz corneal stimulation and measured after 1 hr.
Data set [10] concerns Mus musculus. In words: Ex vivo receptor occupancy at TARPgamma8 in po dosed mouse assessed as plasma concentration causing 50% reduction in [3H]JNJ-56022486 receptor labeling by autoradiography. Format: functional, organism-based. The method, boiled down: as §2
The target of another data set is GRIA1/CACNG8 (Homo sapiens, UniProt P42261+Q8WXS5). In words: Negative allosteric modulation of recombinant human GluA1 flop isoform/TARPgamma8 expressed in HEK293 cells assessed as inhibition of glutamate-induced calcium flux by calcium 5/6 dye based FLIPR assay. Format: cell-based. The method, boiled down:
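FLIPR assay of glutamate-induced Ca2+ flux in HEK-293 cells expressing a human GluA1o-γ-8 fusion construct. At least three assays each run in triplicate; mean pIC50 with standard deviation.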

Data set [11] deals with T1, GRIA1/CACNG2 (Homo sapiens, UniProt P42261+Q9Y698). In words: Negative allosteric modulation of recombinant human GluA1 flop isoform/TARPgamma2 expressed in HEK293 cells assessed as inhibition of glutamate-induced calcium flux by calcium 5/6 dye based FLIPR assay. Format: cell-based. The method, boiled down:
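FLIPR Ca2+ flux assay in HEK-293 cells transiently expressing human GluA1o co-transfected with γ-2; glutamate-induced response; reported as pIC50.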

Data set [12] addresses T2, Voltage-dependent calcium channel gamma-2 subunit (Rattus norvegicus, UniProt Q71RJ2).
T2 sequence (Q71RJ2 whole entry): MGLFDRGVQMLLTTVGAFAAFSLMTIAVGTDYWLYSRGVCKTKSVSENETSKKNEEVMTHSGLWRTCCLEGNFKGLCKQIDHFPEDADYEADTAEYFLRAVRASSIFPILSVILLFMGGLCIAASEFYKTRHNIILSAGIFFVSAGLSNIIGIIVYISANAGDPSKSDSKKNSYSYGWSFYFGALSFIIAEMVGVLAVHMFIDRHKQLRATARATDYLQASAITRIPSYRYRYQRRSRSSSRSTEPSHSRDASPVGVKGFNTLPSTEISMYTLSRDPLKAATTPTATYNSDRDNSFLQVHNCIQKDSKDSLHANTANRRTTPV
In words: Negative allosteric modulation of TARPgamma2 in rat cerebellar purkinje neurons assessed as inhibition of glutamate-induced current at 10 uM at -60 mV holding potential measured at 5 secs interval for 50 to 60 secs by patch-clamp electrophysiology method.

Data set [13] concerns the target T3, Voltage-dependent calcium channel gamma-8 subunit (Rattus norvegicus) (UniProt Q8VHW5).
T3 sequence (whole entry): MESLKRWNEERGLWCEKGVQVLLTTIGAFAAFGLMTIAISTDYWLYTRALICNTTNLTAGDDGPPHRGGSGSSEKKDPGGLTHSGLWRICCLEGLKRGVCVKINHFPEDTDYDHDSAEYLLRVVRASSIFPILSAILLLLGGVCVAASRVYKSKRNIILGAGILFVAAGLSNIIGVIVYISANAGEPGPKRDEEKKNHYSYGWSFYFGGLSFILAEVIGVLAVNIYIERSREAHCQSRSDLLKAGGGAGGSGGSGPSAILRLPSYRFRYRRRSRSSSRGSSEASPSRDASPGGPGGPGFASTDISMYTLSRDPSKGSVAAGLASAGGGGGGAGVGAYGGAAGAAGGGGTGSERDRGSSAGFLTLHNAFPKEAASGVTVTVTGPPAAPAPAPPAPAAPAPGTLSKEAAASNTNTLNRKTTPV
In words: Negative allosteric modulation of TARPgamma8 in rat hippocampal neurons assessed as inhibition of glutamate-induced current at 10 uM at -60 mV holding potential by patch-clamp electrophysiology method.

Data set [14] addresses T3, Voltage-dependent calcium channel gamma-8 subunit (Rattus norvegicus). In words: Negative allosteric modulation of TARPgamma8 in rat hippocampal neurons assessed as inhibition of glutamate-induced current at 10 uM at -60 mV holding potential measured at 5 secs interval for 50 to 60 secs by patch-clamp electrophysiology method relative to control. A general note: Patch clamp records ionic current or voltage across a cell membrane.

In data set [15] the target is T1, GRIA1/CACNG2. In words: Negative allosteric modulation of recombinant human GluA1 flop isoform/TARPgamma2 expressed in HEK293 cells assessed as inhibition of glutamate-induced calcium flux at 100 uM by calcium 5/6 dye based FLIPR assay. Conditions: hek293, 100 µM. Format: cell-based. In outline:
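Counterscreen of FLIPR Ca2+ flux in HEK-293 cells co-transfected with human GluA1o and γ-2, tested up to 100 µM.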

T1 sequence (P42261 whole entry, canonical isoform): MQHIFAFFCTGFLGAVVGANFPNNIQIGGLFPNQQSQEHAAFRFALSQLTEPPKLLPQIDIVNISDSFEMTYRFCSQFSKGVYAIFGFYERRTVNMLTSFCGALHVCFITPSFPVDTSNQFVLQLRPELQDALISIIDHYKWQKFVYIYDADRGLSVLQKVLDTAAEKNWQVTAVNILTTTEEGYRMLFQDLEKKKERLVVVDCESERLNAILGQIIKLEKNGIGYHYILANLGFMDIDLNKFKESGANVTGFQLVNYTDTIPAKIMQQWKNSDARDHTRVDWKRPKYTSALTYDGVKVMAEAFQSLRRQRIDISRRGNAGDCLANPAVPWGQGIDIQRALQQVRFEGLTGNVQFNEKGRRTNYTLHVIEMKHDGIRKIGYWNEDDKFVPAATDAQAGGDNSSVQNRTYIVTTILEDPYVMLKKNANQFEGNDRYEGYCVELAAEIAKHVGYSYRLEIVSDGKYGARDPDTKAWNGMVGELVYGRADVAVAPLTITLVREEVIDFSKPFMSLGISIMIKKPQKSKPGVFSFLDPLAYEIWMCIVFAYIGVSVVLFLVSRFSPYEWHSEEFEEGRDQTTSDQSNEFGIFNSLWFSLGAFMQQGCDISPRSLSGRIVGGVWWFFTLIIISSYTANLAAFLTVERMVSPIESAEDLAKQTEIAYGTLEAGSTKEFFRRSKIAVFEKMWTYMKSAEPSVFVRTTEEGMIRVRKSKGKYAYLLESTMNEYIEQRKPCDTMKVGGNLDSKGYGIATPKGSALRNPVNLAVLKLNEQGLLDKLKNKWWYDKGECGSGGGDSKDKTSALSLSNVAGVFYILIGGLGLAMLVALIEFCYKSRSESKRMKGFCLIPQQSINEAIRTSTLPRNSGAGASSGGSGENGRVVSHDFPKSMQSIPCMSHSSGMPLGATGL
T1 sequence (Q9Y698 whole entry, canonical isoform): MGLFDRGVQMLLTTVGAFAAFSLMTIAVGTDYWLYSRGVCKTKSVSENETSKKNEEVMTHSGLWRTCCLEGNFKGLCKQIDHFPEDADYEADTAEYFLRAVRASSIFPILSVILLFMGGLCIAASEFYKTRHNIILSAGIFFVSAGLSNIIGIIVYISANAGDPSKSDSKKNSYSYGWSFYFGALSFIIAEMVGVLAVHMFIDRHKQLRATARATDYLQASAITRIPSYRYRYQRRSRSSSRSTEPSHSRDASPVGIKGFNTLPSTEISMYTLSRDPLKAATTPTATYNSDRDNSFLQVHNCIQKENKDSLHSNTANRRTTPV
GRIA1/CACNG8, sequence (P42261 whole entry, the tested form may be a part, canonical isoform): as the sequence (P42261 whole entry, canonical isoform) above
GRIA1/CACNG8, sequence (Q8WXS5 whole entry, the tested form may be a part, canonical isoform): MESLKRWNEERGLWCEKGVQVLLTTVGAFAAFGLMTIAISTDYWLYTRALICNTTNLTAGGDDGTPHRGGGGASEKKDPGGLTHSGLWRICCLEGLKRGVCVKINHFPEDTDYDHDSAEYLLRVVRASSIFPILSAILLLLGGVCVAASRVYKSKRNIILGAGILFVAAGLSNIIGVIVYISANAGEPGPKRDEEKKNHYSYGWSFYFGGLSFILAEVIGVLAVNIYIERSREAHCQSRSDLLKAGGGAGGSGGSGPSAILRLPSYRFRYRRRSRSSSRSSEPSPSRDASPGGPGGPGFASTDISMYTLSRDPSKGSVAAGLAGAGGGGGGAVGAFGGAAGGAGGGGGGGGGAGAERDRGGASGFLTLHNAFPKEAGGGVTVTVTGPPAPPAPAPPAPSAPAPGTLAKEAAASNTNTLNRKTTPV

The pIC50 is the IC50 on a negative log10 scale, so that one unit is a factor of ten. `Fc1ccc(-c2nc3c(N4CCOCC4)nccn3c2-c2ccc3[nH]ncc3c2)cc1`: the IC50 in data set [1] was 0.631 nM. Besides, the negative-log IC50 (pIC50) on Cytochrome P450 2C9 is 6.30.

Turning to `COc1ccc(-c2c(-c3ccc(F)cc3)nc3c(N4CCOCC4)nccn23)cc1`, in [1], the IC50 was 501 nM.

Regarding `O=C1Cc2cc(-c3c(-c4ccc(F)cc4)nn4c(N5CCOCC5)nccc34)ccc2N1`, the IC50 in data set [1] is 0.501 nM.

As usually defined, the efflux ratio is the permeability from basolateral to apical divided by that in the opposite direction, in the common usage. Usually Papp A→B stands for the apparent permeability from the apical to the basolateral side of a cell layer. On to `CC(=O)N1CCN(c2nccc3c(-c4ccc5c(c4)CC(=O)N5)c(-c4ccc(F)cc4)nn23)CC1`, for which the efflux ratio at 1 h, 5 µM in data set [2] was determined as 34. In addition, the IC50 in [1] was 0.251 nM. Besides, the hepatic extraction ratio at 1 h, 1 µM came out at 0.6 in data set [3] and 0.5 in data set [4]. Further, in data set [5], the Papp A→B at 1 h, 5 µM came to 2.1 ×10⁻⁶ cm/s.

By ED50 is commonly meant the dose at which the effect has come halfway, by size or by number of responders. As usually defined, the EC50 is the concentration that produces a half-maximal response. Take `O=C1Cc2cc(-c3c(-c4ccc(F)cc4)nn4c(N5CCC(O)CC5)nccc34)ccc2N1`: the Occ with Mus musculus [6] was over 90%. Further, the ED50 came out at 2.9 mg/kg with Mus musculus [7] and 1.3 mg/kg with Mus musculus [9]. Besides, the outcome in the data set on Mus musculus [8] was Active. In the data set on Mus musculus [10], the EC50 amounted to 0.362 µg/mL (≈ 0.816 µM).

`O=C1Cc2cc(-c3c(-c4ccc(F)cc4)nc4c(N5CCC(F)CC5)nccn34)ccc2N1`: the negative logarithm of the IC50 (pIC50) in data set [1] (read-out: IC50) is 10.00.

As usually defined, the inhibition is how much of the control response was suppressed. On to `COCCn1cc(-c2c(-c3ccc(Cl)cc3)nc3c(N4CCOCC4)nccn23)cn1`, for which the pIC50 on GRIA1/CACNG8 is 6.90; on GRIA1/CACNG2 [11], under 5.00. Further, the “inhibition (INH)” value (in data set [12]; at GRIA1/CACNG2 [15]) was “Not Active” in each case. In addition, the results for the inhibition entry in data set [13] and in [14] were “Dose-dependent effect” and 50%, respectively.

On to `Oc1ccc(-c2c(-c3ccc(F)cc3)nc3c(N4CCOCC4)nccn23)cc1`, for which the IC50 in [1] was 12.6 nM.

Take `O=C1CN(c2nccn3c(-c4ccc5c(c4)CC(=O)N5)c(-c4ccc(F)cc4)nc23)CCN1`: the IC50 in [1] is 0.501 nM.

Take `Oc1ccc(-n2c(-c3ccc(F)cc3)nc3ccccc32)cc1`: the values for the negative logarithm of the IC50 (pIC50) on GRIA1/CACNG8 and at GRIA1/CACNG2 [11] were 6.70 and 5.90, respectively.

`Oc1ccc(-c2c(-c3ccc(Cl)cc3)nc3c(N4CCOCC4)nccn23)cc1`: the IC50 in data set [1] was 10 nM.

Take `O=C1Cc2cc(-c3c(-c4ccc(F)cc4)nn4c(N5CCC(F)CC5)nccc34)ccc2N1`: the IC50 in [1] is 5.01 nM. Also, the hepatic extraction ratio at 1 h, 1 µM in [3] and in [4] was 0.6 throughout. Also, the Papp A→B at 1 h, 5 µM in [5] is 1.2 ×10⁻⁶ cm/s.

`O=C1CN(c2nccc3c(-c4ccc5c(c4)CC(=O)N5)c(-c4ccc(F)cc4)nn23)CCN1`: in data set [1], the IC50 was 5.01 nM.

Regarding `CC(=O)Nc1ccc(-c2c(-c3ccc(F)cc3)nc3c(N4CCOCC4)nccn23)cc1`, in data set [1], the IC50 was over 10000 nM.

Consider `CC(=O)N1CCN(c2nccn3c(-c4ccc5c(c4)CC(=O)N5)c(-c4ccc(F)cc4)nc23)CC1`, for which the IC50 in [1] was 0.398 nM.

For the compound `O=C1Cc2cc(-c3c(-c4ccc(F)cc4)nc4c(N5CCC(O)CC5)nccn34)ccc2N1`, the IC50 in [1] was 0.398 nM.

For `Nc1ccc(-c2c(-c3ccc(F)cc3)nc3c(N4CCOCC4)nccn23)cc1`, in [1], the IC50 is 63.1 nM.
